Screening results deposited in PubChem by several laboratories.
VIM-2 inh = VIM-2 metallo-beta-lactamase inhibitors, primary screen, biochemical, epi-absorbance readout, Pseudomonas aeruginosa enzyme; purified VIM-2, nitrocefin hydrolysis, epi-absorbance fluorescence; inhibition, % at 5.6 µM; actives 0.89% (n = 290,000);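 active = inhibition above the mean of all tested compounds plus 3 SD, cutoff set per screening run, cut at about 7.5% in these data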;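 also: red hydrolysis product quenches plate fluorescence so inhibitors raise well fluorescence; 0% = enzyme with DMSO and 100% = DMSO without enzyme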
NS3 helicase inh = inhibitors of HCV NS3 helicase, primary screen, biochemical, Cy5 molecular beacon fluorescence. NS3 helicase DNA unwinding. inhibition, % at 10.9 µM. actives 0.56% (n = 290,000);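 active = inhibition above the mean of all tested compounds plus 3 SD, set per campaign, cut at about 35% in these data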;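 also: 0% = DMSO wells and 100% = thioflavine S control wells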
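Compound dosing – single dose, 10.9 µM nominal final, DMSO 0.8% final · System – NS3 helicase fragment of HCV · Buffer or medium – MOPS pH 6.5, MgCl2, DTT, Tween20, BSA · Signal – Cy5 beacon fluorescence read at start and 1 h · Also added – annealed dual-labelled DNA beacon duplex, ATP-started · Schedule – 1 h at 25 °C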
IMP-1 inh-1 = IMP-1 metallo-beta-lactamase inhibitors, primary screen, biochemical, epi-absorbance readout, Pseudomonas aeruginosa enzyme; inhibition, % at 5.6 µM; purified IMP-1, nitrocefin hydrolysis, epi-absorbance fluorescence; actives 0.45% (n = 290,000); metallo-beta-lactamase IMP-1 (Pseudomonas aeruginosa);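 active = inhibition above the mean plus 3 SD of all compounds in the same screening run, cut at about 4.5% in these data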;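 also: 0% = IMP-1 with DMSO and 100% = DMSO wells lacking enzyme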
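System: purified IMP-1; amount: IMP-1 0.2 nM before substrate addition; compound: single dose, 5.6 µM; times: 25 °C, 15 min preincubation, 25 min reaction; signal: Epi-absorbance via hydrolysed-nitrocefin quenching of white-plate fluorescence, 480/530 nm, EDTA stop; benchmarks: DMSO with and without IMP-1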
DNA FID counter = compounds displacing fluorescent DNA intercalator, primary screen, artefact control for HCV NS3 helicase inhibitor project, biochemical, FID fluorescence; DNA fluorescent intercalator displacement; inhibition, % at 7.9 µM; AID 1845, 2009; actives 0.17% (n = 290,000); in the data active = inhibition above about 37%;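 also: 0% = vehicle and 100% = reference compound; higher means more ethidium bromide displaced from hairpin DNA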
SUMO HTRF inh = inhibitors of in vitro SUMOylation cascade, primary screen, biochemical, HTRF, uHTS; SUMO-conjugating enzyme UBC9 (Homo sapiens), P63279; HTRF SUMOylation assay, SAE1/SAE2 + UBC9; inhibition, % at 35 µM; actives 0.36% (n = 290,000); in the data active = inhibition above about 50%, passing the limit was not always enough
Target sequence (P63279 whole entry, looked up): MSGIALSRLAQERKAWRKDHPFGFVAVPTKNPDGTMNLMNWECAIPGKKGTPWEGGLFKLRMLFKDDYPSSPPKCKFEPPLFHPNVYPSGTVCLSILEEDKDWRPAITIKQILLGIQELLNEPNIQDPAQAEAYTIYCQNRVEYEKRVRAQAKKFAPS
IMP-1 inh-2 = IMP-1 metallo-beta-lactamase inhibitors, confirmation, selectivity assay for selective VIM-2 inhibitor project, biochemical, epi-absorbance readout, triplicate; shares compounds with VIM-2 inh; inhibition, % at 5.6 µM; purified IMP-1, nitrocefin hydrolysis, epi-absorbance fluorescence; 1,300 tested, under 10 active; call rule not given here;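 also: 0% = enzyme with vehicle and 100% = vehicle without enzyme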
VIM-2 FRET inh = VIM-2 inhibitors in FRET format, confirmation, artefact control for selective VIM-2 inhibitor project, biochemical, epi-absorbance artifact exclusion | shares compounds with VIM-2 inh | purified VIM-2, CCF2 FRET substrate hydrolysis | inhibition, % at 5.6 µM | actives 23% (n = 1,300);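 active = inhibition above the mean of all tested compounds plus 3 SD, cut at about 19% in these data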;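 also: 0% = VIM-2 plus DMSO and 100% = no enzyme wells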
TEM-1 counter = TEM-1 serine beta-lactamase inhibitors, counter-screen for VIM-2 inhibitor project, biochemical, epi-absorbance, HTS; Purified TEM-1, nitrocefin hydrolysis, epi-absorbance fluorescence; inhibition, % at 5.6 µM; actives 3% (n = 1,300); shares compounds with VIM-2 inh;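 active = inhibition above that campaign's mean inhibition plus 3 SD, cut at about 0.46% in these data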;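 also: 0% = TEM-1 with DMSO and 100% = TEM-1 with 100 µM potassium clavulanate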
Target sequence (P62593 whole entry, looked up): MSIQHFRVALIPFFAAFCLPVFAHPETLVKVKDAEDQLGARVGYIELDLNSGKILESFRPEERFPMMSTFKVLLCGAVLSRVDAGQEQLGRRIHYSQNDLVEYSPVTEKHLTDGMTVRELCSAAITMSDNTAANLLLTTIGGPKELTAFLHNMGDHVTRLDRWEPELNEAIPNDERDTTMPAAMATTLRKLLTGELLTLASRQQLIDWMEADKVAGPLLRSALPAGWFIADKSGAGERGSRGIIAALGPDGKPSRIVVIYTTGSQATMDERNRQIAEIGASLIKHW
VIM-2 confirm 2 = VIM-2 metallo-beta-lactamase inhibitors, confirmation, biochemical, epi-absorbance, hits shared with IMP-1 screen; inhibition, % at 5.6 µM; shares compounds with VIM-2 inh; purified VIM-2, nitrocefin hydrolysis; actives 96% (n = 1,300);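 active = inhibition of the VIM-2 beta-lactamase enzyme above about 11% from the earlier first-round screen, limit read from the data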;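 also: 0% = VIM-2 with DMSO and 100% = buffer wells without enzyme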
An asterisk follows results filed as active; · = not tested or not shown. Hits are enriched below; roughly 2.1% of the tested compounds scored in any of these assays.

SMILES | VIM-2 inh | NS3 helicase inh | IMP-1 inh-1 | DNA FID counter | SUMO HTRF inh | IMP-1 inh-2 | VIM-2 FRET inh | TEM-1 counter | VIM-2 confirm 2
O=C(CSc1cn[nH]n1)Nc1ccccc1C(=O)O | 20* | 0 | -1 | -2 | 10 | -2 | 40* | -4 | 23*
COc1ccc(CCn2c(=N)c(C(=O)NCCN3CCOCC3)cc3c(=O)n4cccc(C)c4nc32)cc1OC | 19* | -18 | -3 | 56* | -6 | -3 | 0 | -6 | 27*
C#CCOCCOCCOCCNc1nc(N2CCN(C(=O)[C@H](Cc3cc4ccccc4[nH]3)n3cc([C@@H](N)Cc4ccc(O)cc4)nn3)CC2)nc(N2CCN(C(=O)[C@H](Cc3cc4ccccc4[nH]3)n3cc([C@@H](N)CC(C)C)nn3)CC2)n1 | · | · | · | · | -44 | · | · | · | ·
CCNC(=S)Nc1ccc(Cl)c(C(F)(F)F)c1 | 0 | 4 | -4 | -2 | 0 | · | · | · | ·
CCN(CC)CCNC(=O)c1cn(CC)c2cc(N3CCN(C)CC3)c(F)cc2c1=O | 12* | 1 | 1 | 38* | 18 | -2 | 0 | -3 | 27*
CC1CC(C)CN(CCCNS(=O)(=O)c2ccc3c(c2)CCN3C(=O)C2CC2)C1 (stereo not given) | 12* | 3 | -4 | 13 | 0 | -3 | -1 | -6 | 8.9*
N=C1/C(=C\c2coc3ccccc3c2=O)C(=O)N=C2SC(c3ccncc3)=NN12 | 3 | 7 | 3 | -29 | 26 | · | · | · | ·
Clc1cccc(CSc2nnc([C@@H]3CCCN3)o2)c1 | 2 | -1 | 2 | 2 | 4 | · | · | · | ·
Cc1cccn2c(=O)c3cc(C(=O)NCCc4ccccc4)c(=N)n(CCCn4ccnc4)c3nc12 | 14* | -11 | -1 | 18 | -2 | -2 | -39 | -6 | 51*
CCN1CCN(C(=O)c2cc3c(=O)n(C)c4ccccc4c3n2C)CC1 | 17* | -4 | -3 | 14 | -9 | -3 | 4 | -6 | 22*
O=C(NCCCN1CCCC1=O)C1CCCO1 (stereo not given) | -1 | -19 | -2 | 3 | 10 | · | · | · | ·
COc1ccc(S(=O)(=O)NCC2CCCN(Cc3cn(C)nc3C)C2)cc1 (stereo not given) | 3 | 23 | 1 | 13 | 0 | · | · | · | ·
Cn1nnnc1SC1CC(=O)N(c2ccccc2)C1=O (stereo not given) | 2 | 6 | -2 | 1 | 18 | · | · | · | ·
O=C(OCCCOC(=O)c1ccc(O)cc1)c1ccc(O)cc1 | -2 | -9 | -2 | -7 | -3 | · | · | · | ·
CCCc1c(C(=O)N/N=C/c2cccc(OCc3ccc(F)cc3)c2)nnn1-c1nonc1N | -2 | 4 | -4 | -6 | 2 | · | · | · | ·
Cc1ccc(-c2csc(=Nc3cccnc3)n2CCCn2ccnc2)cc1C | 18* | -61 | -4 | 12 | 3 | -2 | -25 | -8 | 30*
Cc1ccc(-n2c(-c3nn(C)cc3Cl)n[nH]c2=S)cc1 | 17* | 2 | -4 | -12 | -2 | -2 | 50* | -7 | 31*
COc1cc(C(=O)NC(=S)Nc2ccc3[nH]c(=O)[nH]c3c2)cc(OC)c1OC | -1 | -3 | 0 | -23 | -20 | · | · | · | ·
CCCCCCn1c(-c2cccs2)n[nH]c1=S | 72* | 10 | -3 | -26 | 2 | -5 | 83* | -11 | 76*
COc1ccc(S(=O)(=O)/N=C2\C=C(Nc3ccc(O)cc3)C(=O)c3ccccc32)cc1 | -3 | -17 | -6 | 1 | 25 | · | · | · | ·
Cc1ccccc1NC(=O)c1nnn(-c2ccc3c(c2)OCCO3)c1N | 0 | -10 | -2 | -11 | 10 | · | · | · | ·
COc1ccc(N2CCN(C(=O)CN(c3ccc(OC)cc3)S(=O)(=O)c3ccccc3)CC2)cc1 | -2 | -10 | -2 | -45 | -4 | · | · | · | ·
CCCN1CCN(C(=O)C(C)n2nc(C)c3sc4ccccc4c3c2=O)CC1 (stereo not given) | 29* | 6 | -3 | 1 | 11 | -2 | -4 | -5 | 36*
CC(=O)N1CN(Cc2ccccn2)Cc2c1sc1c2CCCC1 | -1 | -7 | 0 | -2 | 11 | · | · | · | ·
CC(C)CCN(C(=S)NC(=O)C1CCCCC1)c1c(N)n(Cc2ccccc2)c(=O)[nH]c1=O | -7 | 0 | -5 | -30 | 12 | · | · | · | ·
SMILES | VIM-2 inh | NS3 helicase inh | IMP-1 inh-1 | DNA FID counter | SUMO HTRF inh | IMP-1 inh-2 | VIM-2 FRET inh | TEM-1 counter | VIM-2 confirm 2
O=C(CCc1c[nH]c2ccccc12)NCC(=O)Nc1ccc(F)c(F)c1F | -4 | -2 | -5 | 3 | 14 | · | · | · | ·
COc1ccc(C)cc1Nc1c2c(nc3ccccc13)CCC2 | 19* | -24 | -1 | 1 | 14 | -3 | 0 | -6 | 28*
O=C(CN1C(=O)/C(=C/c2ccccc2)SC1=S)NC1CCS(=O)(=O)C1 (stereo not given) | -1 | 2 | -2 | -5 | · | · | · | · | ·
CC(=O)C1=C(O)C(=O)N(c2ccc(C(=O)O)cc2)C1c1ccc([N+](=O)[O-])cc1 (stereo not given) | 1 | -1 | 0 | 0 | 5 | · | · | · | ·
CCCN(CCC)C(=O)c1cn(CC)c2ccc(S(=O)(=O)N3CCCCC3)cc2c1=O | 0 | 3 | -1 | -45 | 17 | · | · | · | ·
Cc1ccc2[nH]c(C)c(/C=C/c3cc[n+](C)cc3)c2c1 | 16* | -23 | 4 | 5 | -6 | 1 | 2 | 0 | 26*
CC1(C)CC(NC(=O)COc2cc3oc(=O)c4c(c3cc2Cl)CCC4)CC(C)(C)N1 | 34* | -2 | 0 | 24 | 4 | -2 | 1 | -7 | 41*
COc1ccc(-c2cc(=O)oc3c(O)c(O)ccc23)cc1 | 13* | 8 | -6 | -11 | -6 | -5 | 0 | -2 | 18*
CCc1nc(N2CCN(C(=O)c3ccco3)CC2)c2oc3ccccc3c2n1 | 33* | -3 | -1 | -30 | 16 | -3 | 2 | -7 | 41*
CN(CCO)c1ccc(-c2nn(C)c(=O)c3ccccc23)cc1[N+](=O)[O-] | 17* | 2 | -4 | -3 | -4 | -4 | -1 | -8 | 41*
Cc1onc(-c2c(F)cccc2Cl)c1C(=O)Nc1nnc(C(F)(F)F)s1 | -4 | 6 | -2 | -15 | 12 | · | · | · | ·
